In brackets after ≈: the same amount, converted by molar mass. Several values for one entry are separate records, joined by “and”; a condition that tells them apart may be missing. Equal entries are not always repeated. Entries after “also recorded” stand apart in the source; their conditions may differ.
Experiments:
SERCA2a [1] = target: T1, SERCA2a (Sus scrofa, UniProt P11607); test: NADH-coupled enzyme-linked Ca2+-ATPase activity assay in cardiac SR vesicles; assay type: biochemical, porcine; details: for EC50 / Ca2+-ATPase [Ca2+]MAX % effect / Ca2+-ATPase [Ca2+]MID % effect: cardiac SR; for Max increase (%): vs no compound
SERCA2a [2] = target: T1, SERCA2a; test: oxalate-based Ca2+-uptake; assay type: biochemical, porcine; details: cardiac SR
Summary of the method: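 Porcine left-ventricular SR vesicles (30 μg/mL) were prepared by differential centrifugation. Buffer: 50 mM MOPS, 100 mM KCl, 30 mg/mL sucrose, 10 mM potassium oxalate, 2 μM Fluo-4, free Ca2+ at pCa 8.0, 6.2 or 5.4, test compound 0.048–50 μM (two-fold series). Incubation 20 min at 22 °C, dark; 5 mM MgATP start; Fluo-4 decrease (ex 485/em 520 nm) tracked 15 min. Basal pCa 8.0 rate subtracted; Hill fit gives EC50 and % effect.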

SERCA1a = test: NADH-coupled Ca2+-ATPase activity assay in skeletal SR vesicles; assay type: biochemical, rabbit; details: Table 5 vs Table S2
Summary of the method: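 Light SR came from rabbit skeletal white muscle by differential centrifugation and sucrose gradient. NADH-coupled assay: 4 μg/mL SR in 50 mM MOPS pH 7.0, 100 mM KCl, 1 mM EGTA, 0.2 mM NADH, 1 mM PEP, 10 IU/mL PK and LDH, 7 μM A23187, pCa 5.4/6.2/8.0. Test compound (0.048–50 μM) 20 min; 5 mM MgATP start; A340. pCa 8.0 rate subtracted; Hill fit gives EC50 and maximal % effect.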

Intrinsic clearance = assay type: in vitro ADME, human; details: for Thalf: human liver S9 0.5 mg/mL, 1 μM compound, NADPH, 37 °C; for microsomal CLint at 1 μM: human, liver S9 fraction, pH 7.4
HEK-293 cells = test: Cell viability; assay type: cell-based; details: read-out: Cell viability IC50, 72 h exposure, MTT
Summary of the method: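 HEK-293.2sus cells were seeded at 9.6 × 10^3 cells/well and given a concentration gradient of test compound for 72 h at 37 °C, 5% CO2. MTT (0.5 mg/mL) was added for 3–4 h, medium removed, formazan dissolved in DMSO (15 min shaking, 21 °C), and A595 read. Cell-free background was subtracted, values taken relative to DMSO controls, and IC50 fitted by nonlinear least squares. n = 3–6.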

SERCA2a [3] = target: T1, SERCA2a; details: earlier HTS study; cited from earlier work
SERCA2a [4] = target: T1, SERCA2a; details: earlier HTS study; cited from earlier work; remark: listed apart in the source
cardiomyocytes = details: cited from earlier work
[5] = Solubility assay in phosphate buffer, LC-MS/MS; assay type: physicochemical; details: 50 mM phosphate buffer pH 7.4, 37 °C, 12 h
[6] = Ca2+-ATPase [Ca2+]MAX EC50 (μM), [Ca2+]MAX (pCa 5.4)
[7] = Ca2+-ATPase [Ca2+]MID EC50 (μM), [Ca2+]MID (pCa 6.2)
[8] = Ca2+-ATPase activity, [Ca2+]MAX (pCa 5.4), mean±SD, n=4-6
[9] = Ca2+-Uptake [Ca2+]MAX EC50 (μM), [Ca2+]MAX (pCa 5.4)
[10] = Ca2+-Uptake [Ca2+]MID EC50 (μM), [Ca2+]MID (pCa 6.2)

T1 sequence (P11607 1-997 isoform P11607-2): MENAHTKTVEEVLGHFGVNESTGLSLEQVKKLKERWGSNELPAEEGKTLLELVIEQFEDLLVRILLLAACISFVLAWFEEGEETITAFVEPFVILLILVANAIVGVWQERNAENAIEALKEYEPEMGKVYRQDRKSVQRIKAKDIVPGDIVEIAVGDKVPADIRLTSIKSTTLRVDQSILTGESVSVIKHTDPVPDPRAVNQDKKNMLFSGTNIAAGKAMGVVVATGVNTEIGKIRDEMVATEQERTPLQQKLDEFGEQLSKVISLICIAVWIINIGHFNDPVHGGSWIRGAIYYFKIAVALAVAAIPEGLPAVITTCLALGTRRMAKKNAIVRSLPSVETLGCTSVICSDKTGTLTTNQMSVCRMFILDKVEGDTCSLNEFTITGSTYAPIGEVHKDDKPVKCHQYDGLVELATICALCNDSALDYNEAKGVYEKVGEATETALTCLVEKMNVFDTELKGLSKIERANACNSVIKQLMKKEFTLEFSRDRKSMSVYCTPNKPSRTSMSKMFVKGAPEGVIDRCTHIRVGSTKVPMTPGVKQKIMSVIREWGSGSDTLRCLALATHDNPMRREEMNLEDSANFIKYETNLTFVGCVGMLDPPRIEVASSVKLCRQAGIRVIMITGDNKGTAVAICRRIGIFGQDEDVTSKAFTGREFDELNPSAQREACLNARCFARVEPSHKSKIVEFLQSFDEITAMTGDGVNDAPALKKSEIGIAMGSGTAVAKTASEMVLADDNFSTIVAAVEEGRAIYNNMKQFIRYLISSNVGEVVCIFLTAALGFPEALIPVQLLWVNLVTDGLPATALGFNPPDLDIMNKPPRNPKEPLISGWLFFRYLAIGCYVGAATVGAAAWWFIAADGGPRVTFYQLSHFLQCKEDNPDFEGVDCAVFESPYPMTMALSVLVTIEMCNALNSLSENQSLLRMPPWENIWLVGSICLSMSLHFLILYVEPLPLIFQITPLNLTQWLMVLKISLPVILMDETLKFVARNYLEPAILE

CCCN(Cc1ccccc1OC)C(=O)c1cccc(C(F)(F)F)c1 [Compound 21, N-(2-Methoxybenzyl)-N-propyl-3-(trifluoromethyl)benzamide]
EC50 (SERCA2a [1]; [6]): 5.1 ± 2.1 µM | EC50 (SERCA2a [1]; [7]): 5.3 ± 1.3 µM | Max increase (%) (SERCA2a [1]; [8]): 40±14% | Ca2+-ATPase [Ca2+]MAX % effect (SERCA2a [1]; [Ca2+]MAX (pCa 5.4)): 40±14% | Ca2+-ATPase [Ca2+]MID % effect (SERCA2a [1]; [Ca2+]MID (pCa 6.2)): 25±7.4% | EC50 (SERCA2a [2]; [9]): 1.5 ± 0.33 µM | EC50 (SERCA2a [2]; [10]): 1 ± 0.86 µM | Ca2+-Uptake [Ca2+]MAX % effect (SERCA2a [2]; [Ca2+]MAX (pCa 5.4)): 15±5.9% | Ca2+-Uptake [Ca2+]MAX EC50 (μM) (SERCA2a [2]; [Ca2+]MAX (pCa 5.4)): increased | Ca2+-Uptake [Ca2+]MID % effect (SERCA2a [2]; [Ca2+]MID (pCa 6.2)): 7.0±3.7% | selectivity for SERCA1a (vs SERCA2a), ATPase activity (SERCA1a; [Ca2+]MID): at least 8 fold | Thalf (Intrinsic clearance): 10.3 min | microsomal CLint at 1 μM (Intrinsic clearance): 133 ± 11 µL/min/mg | IC50 (HEK-293 cells): 31 ± 16 µM

CCCCN(Cc1ccccc1OC)C(=O)c1cc(C)c(C)s1 [Compound 33, N-Butyl-N-(2-methoxybenzyl)-4,5-dimethylthiophene-2-carboxamide]
EC50 (SERCA2a [1]; [6]): 4 ± 0.8 µM | EC50 (SERCA2a [1]; [7]): 3 ± 1 µM | Max increase (%) (SERCA2a [1]; [8]): 72% and 72±8.5% | Ca2+-ATPase [Ca2+]MAX % effect (SERCA2a [1]; [Ca2+]MAX (pCa 5.4)): 72±8.5% | Ca2+-ATPase [Ca2+]MID % effect (SERCA2a [1]; [Ca2+]MID (pCa 6.2)): 23±6.0% | EC50 (SERCA2a [2]; [9]): 1.1 ± 0.35 µM | EC50 (SERCA2a [2]; [10]): 0.63 ± 0.21 µM | Ca2+-Uptake [Ca2+]MAX % effect (SERCA2a [2]; [Ca2+]MAX (pCa 5.4)): 22±5.6% | Ca2+-Uptake [Ca2+]MAX EC50 (μM) (SERCA2a [2]; [Ca2+]MAX (pCa 5.4)): unchanged | Ca2+-Uptake [Ca2+]MID % effect (SERCA2a [2]; [Ca2+]MID (pCa 6.2)): 15±7.0% | Thalf (Intrinsic clearance): 16.6 min | microsomal CLint at 1 μM (Intrinsic clearance): 83 ± 4.2 µL/min/mg

CCCN(Cc1ccccc1OC)C(=O)c1cc2c(s1)CCCC2 [Compound 8, N-(2-Methoxybenzyl)-N-propyl-4,5,6,7-tetrahydrobenzo[b]thiophene-2-carboxamide]
EC50 (SERCA2a [1]; [6]): 3.3 ± 0.5 µM | EC50 (SERCA2a [1]; [7]): 3.6 ± 2.8 µM | Max increase (%) (SERCA2a [1]; [8]): 45% and 45±10% | EC50 (SERCA2a [2]; [9]): 1.1 ± 0.45 µM | EC50 (SERCA2a [2]; [10]): > 50 µM | Ca2+-Uptake [Ca2+]MAX % effect (SERCA2a [2]; [Ca2+]MAX (pCa 5.4)): 8.8±2.3% | Ca2+-Uptake [Ca2+]MAX EC50 (μM) (SERCA2a [2]; [Ca2+]MAX (pCa 5.4)): unchanged | Thalf (Intrinsic clearance): 20.1 min | microsomal CLint at 1 μM (Intrinsic clearance): 73 ± 9.3 µL/min/mg | IC50 (HEK-293 cells): 29 ± 18 µM

CCCN(Cc1ccccc1OC)C(=O)c1cc(C)c(C)s1 [Compound 1, N-(2-Methoxybenzyl)-4,5-dimethyl-N-propylthiophene-2-carboxamide]
EC50 (SERCA2a [1]; [6]): 5.3 ± 1.8 µM | EC50 (SERCA2a [1]; [7]): 6 ± 1.2 µM | Max increase (%) (SERCA2a [1]; [8]): 57% and 57±13% | EC50 (SERCA2a [2]; [9]): 1.1 ± 0.73 µM | EC50 (SERCA2a [2]; [10]): 0.46 ± 0.35 µM | Thalf (Intrinsic clearance): 97.6 min | microsomal CLint at 1 μM (Intrinsic clearance): 14 ± 1.1 µL/min/mg | activation of SERCA2a ATPase activity (SERCA2a [3]): 58% | activation of SERCA2a Ca2+-uptake (SERCA2a [4]): 24% | SR Ca2+ load / Ca2+ dynamics (cardiomyocytes): increase SR Ca^2+ load; also recorded: increased Ca^2+ dynamics and Ca^2+ load

CCCN(Cc1ccccc1OC)C(=O)c1ccc(F)c(Br)c1 [Compound 25, 3-Bromo-4-fluoro-N-(2-methoxybenzyl)-N-propylbenzamide]
EC50 (SERCA2a [1]; [6]): 4 ± 2.1 µM | EC50 (SERCA2a [1]; [7]): 3.7 ± 0.73 µM | Max increase (%) (SERCA2a [1]; [8]): 53% and 53±7.7% | EC50 (SERCA2a [2]; [9]): 0.8 ± 0.57 µM | EC50 (SERCA2a [2]; [10]): 0.89 ± 0.4 µM | Ca2+-Uptake [Ca2+]MAX EC50 (μM) (SERCA2a [2]; [Ca2+]MAX (pCa 5.4)): decreased | Solubility [5]: 507 ± 7 µg/mL (≈ 1330 µM) | Thalf (Intrinsic clearance): 74.5 min | microsomal CLint at 1 μM (Intrinsic clearance): 15 ± 7.2 µL/min/mg

CCN(Cc1ccccc1OC)C(=O)c1cc(C)c(C)s1 [Compound 32, N-Ethyl-N-(2-methoxybenzyl)-4,5-dimethylthiophene-2-carboxamide]
EC50 (SERCA2a [1]; [6]): 6.3 ± 1.8 µM | EC50 (SERCA2a [1]; [7]): 4.6 ± 2 µM | Max increase (%) (SERCA2a [1]; [8]): 43±6.7% | Ca2+-ATPase [Ca2+]MAX % effect (SERCA2a [1]; [Ca2+]MAX (pCa 5.4)): 43±6.7% | Ca2+-ATPase [Ca2+]MID % effect (SERCA2a [1]; [Ca2+]MID (pCa 6.2)): 24±6.0% | EC50 (SERCA2a [2]; [9]): 0.77 ± 0.57 µM | EC50 (SERCA2a [2]; [10]): 0.91 ± 0.85 µM | Ca2+-Uptake [Ca2+]MAX % effect (SERCA2a [2]; [Ca2+]MAX (pCa 5.4)): 13±5.7% | Ca2+-Uptake [Ca2+]MAX EC50 (μM) (SERCA2a [2]; [Ca2+]MAX (pCa 5.4)): decreased | Ca2+-Uptake [Ca2+]MID % effect (SERCA2a [2]; [Ca2+]MID (pCa 6.2)): 6.0±1.6% | selectivity for SERCA2a relative to SERCA1a, higher efficacy, ATPase activity (SERCA1a; [Ca2+]MAX): at least 8 fold | Thalf (Intrinsic clearance): 34.7 min | microsomal CLint at 1 μM (Intrinsic clearance): 37 ± 6.2 µL/min/mg

CCCN(Cc1ccccc1OC)C(=O)c1cccc(Br)c1F [Compound 24, 3-Bromo-2-fluoro-N-(2-methoxybenzyl)-N-propylbenzamide]
EC50 (SERCA2a [1]; [6]): 3.4 ± 0.29 µM | EC50 (SERCA2a [1]; [7]): 3.3 ± 1.9 µM | Max increase (%) (SERCA2a [1]; [8]): 48±4.6% | Ca2+-ATPase [Ca2+]MAX % effect (SERCA2a [1]; [Ca2+]MAX (pCa 5.4)): 48±4.6% | Ca2+-ATPase [Ca2+]MID % effect (SERCA2a [1]; [Ca2+]MID (pCa 6.2)): 25±5.6% | EC50 (SERCA2a [2]; [9]): 1.4 ± 0.65 µM | EC50 (SERCA2a [2]; [10]): 0.83 ± 0.3 µM | Ca2+-Uptake [Ca2+]MAX % effect (SERCA2a [2]; [Ca2+]MAX (pCa 5.4)): 12±3.0% | Ca2+-Uptake [Ca2+]MID % effect (SERCA2a [2]; [Ca2+]MID (pCa 6.2)): 8.5±3.3% | Thalf (Intrinsic clearance): 51.3 min | microsomal CLint at 1 μM (Intrinsic clearance): 25 ± 4 µL/min/mg

Cc1ccc2cccc(NC(=O)c3ccc(OC(C)C)cc3)c2n1 [CDN1163, reference compound]
IC50 (HEK-293 cells): 63 µM

CCCN(Cc1ccccc1OC)C(=O)c1ccc(Br)c(Br)c1 [Compound 23, 3,4-Dibromo-N-(2-methoxybenzyl)-N-propylbenzamide]
EC50 (SERCA2a [1]; [6]): 0.9 ± 0.38 µM | EC50 (SERCA2a [1]; [7]): 15.3 ± 4.1 µM | Max increase (%) (SERCA2a [1]; [8]): 28±8.1% | Max decrease (%) (SERCA2a [1]; [8]): 28±9.0% | Ca2+-ATPase [Ca2+]MAX % effect (SERCA2a [1]; [Ca2+]MAX (pCa 5.4)): 28±8.1% | EC50 (SERCA2a [2]; [9]): > 50 µM | EC50 (SERCA2a [2]; [10]): 9.2 ± 1.5 µM | Thalf (Intrinsic clearance): 15.3 min | microsomal CLint at 1 μM (Intrinsic clearance): 79 ± 19 µL/min/mg
